For series [1], the target named is T1, OCT1 (SLC22A1) (Homo sapiens, UniProt O15245).
T1 sequence (O15245 whole entry): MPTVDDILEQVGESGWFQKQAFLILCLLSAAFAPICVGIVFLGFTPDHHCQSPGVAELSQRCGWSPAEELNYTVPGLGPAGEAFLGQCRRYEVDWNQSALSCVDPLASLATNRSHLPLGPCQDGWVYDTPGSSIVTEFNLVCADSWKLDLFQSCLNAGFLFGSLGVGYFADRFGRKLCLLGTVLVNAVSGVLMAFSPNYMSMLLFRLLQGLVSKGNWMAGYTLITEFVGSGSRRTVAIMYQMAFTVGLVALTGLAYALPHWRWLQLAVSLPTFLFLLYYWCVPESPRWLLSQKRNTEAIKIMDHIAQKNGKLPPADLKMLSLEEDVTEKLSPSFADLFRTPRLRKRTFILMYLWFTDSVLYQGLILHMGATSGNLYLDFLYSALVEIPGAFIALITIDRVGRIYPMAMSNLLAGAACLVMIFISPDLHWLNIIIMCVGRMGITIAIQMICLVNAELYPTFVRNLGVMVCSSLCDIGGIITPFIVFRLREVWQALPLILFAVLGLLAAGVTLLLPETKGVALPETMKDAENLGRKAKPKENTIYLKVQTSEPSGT
Kind of series: (§1) Inhibition of human OCT1 expressed in HEK293 cells assessed as decrease in uptake of ASP+ after 2 mins by fluorescence assay. It counts as cell-based. The settings on record: human, HEK293 cells that express human OCT1, probe ASP+. In outline: (§2)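 Human OCT1-overexpressing HEK-293 cells (48 h growth, ~90% confluent) were incubated 2 min at 37°C in HBSS with 2 µM ASP+ and serially diluted inhibitor. IC50 was obtained by curve fitting.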

Series [2] concerns the target T2, Solute carrier family 22 member 1 (Homo sapiens, UniProt O15245).
T2 sequence (O15245 whole entry): T1 sequence (O15245 whole entry)
Kind of series: Inhibition of human OCT1 expressed in HEK293 cells assessed as decrease in uptake of YM155 after 1 min.

Series [3] has as its target T2, Solute carrier family 22 member 1. The description is as §1. The format is cell-based. An outline of the steps: as §2
The target is the same in series [4]. Briefly: Competitive inhibition of human OCT1 expressed in HEK293 cells assessed as decrease in uptake of ASP+ after 2 mins by Lineweaver-Burk plot analysis. The settings on record: hek293, 2 min. The format is cell-based. An outline of the steps:
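HEK-293 cells stably overexpressing human OCT1 (kept in DMEM, 10% FBS, 75 µg/ml hygromycin B) were grown 48 h to ~90% confluence. They were exposed for 2 min at 37°C to HBSS with serial dilutions of ASP+ plus inhibitor at 4 fixed concentrations. Fluorescence was read at ex 485/em 585 nm. Reciprocal uptake at each inhibitor level was fitted by linear regression.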

Series [5] has the same target. Kind of series: Competitive inhibition of human OCT1 expressed in HEK293 cells assessed as decrease in uptake of ASP+ after 2 mins by Lineweaver-Burk plot analysis. Particulars: hek293, 2 min; call rule not given here.
Series [6] shares this target. Briefly: Ratio of Kii for human OCT1-ASP+-inhibitor complex to Kis for human OCT1-inhibitor complex by Lineweaver-Burk plot analysis.

Molecules are shown by their SMILES.

In the case of `CN/C(=N/CCSCc1nc[nH]c1C)NC#N` [CIMETIDINE], in series [1], the inhibition at 2 min was found to be 4.13%. In addition, the concentration for half-maximal inhibition (IC50) in series [2] is 149 µM. Regarding `Clc1ccc(C(OCCN2CCCCC2)c2ccccc2)cc1` (centres undefined) [CLOPERASTINE], the IC50 in series [3] was determined as 14.9 µM.

Consider `Oc1c(Cl)cc(Cl)cc1Sc1cc(Cl)cc(Cl)c1O` [BITHIONOL], for which the IC50 in series [3] is 2.23 µM. Consider `CN(C)CCCN1c2ccccc2CCc2ccccc21` [IMIPRAMINE], for which the IC50 in series [3] was 7.95 µM.

On to `CCN(CC)CCNC(=O)c1c(C)[nH]c(/C=C2\C(=O)Nc3ccc(F)cc32)c1C` [SUNITINIB], for which the concentration for half-maximal inhibition (IC50) in series [3] amounted to 6.1 µM.

For the compound `CCN(CC)C(C)CN1c2ccccc2Sc2ccccc21` (centres undefined) [ETHOPROPAZINE], the IC50 in series [3] was 20.5 µM. Further, the “inhibition (INH)” value in series [4] and in series [5] was “Active” each time.

Consider `CC(=O)N1CCN(c2ccc(OCC3COC(Cn4ccnc4)(c4ccc(Cl)cc4Cl)O3)cc2)CC1` (centres undefined) [KETOCONAZOLE], for which the half-inhibitory concentration (IC50) in series [3] stood at 2.6 µM. On to `Cc1cc(C(C#N)c2ccc(Cl)cc2)c(Cl)cc1NC(=O)c1cc(I)cc(I)c1O` (centres undefined) [CLOSANTEL], for which, in series [3], the IC50 was 3 µM. The same measure, in the same setting: then `CCN(CC)CCOCCOC(=O)C1(c2ccccc2)CCCC1` [CARBETAPENTANE], with 1.55 to 1.6 µM. As to `Nc1c2c(nc3ccccc13)CCCC2` [TACRINE], the half-inhibitory concentration (IC50) in series [3] was determined as 21.7 µM. Moreover, the “inhibition (INH)” value in series [4] and in series [5] was “Active” throughout.

Regarding `CC(CCc1ccc(O)cc1)NCCc1ccc(O)c(O)c1` (centres undefined) [DOBUTAMINE], the IC50 in series [3] stood at 4.17 µM. Consider `COc1ccc2c(c1)[C@]13CCCC[C@@H]1[C@H](C2)N(C)CC3` [DEXTROMETHORPHAN], for which the IC50 in series [3] is 10.5 µM. As to `CCN(CC)CCNC(C(=O)OCCC(C)C)c1ccccc1` (centres undefined) [CAMYLOFIN], the IC50 in series [3] is 9.12 µM.

Take `COC1=CC(=O)C[C@@H](C)[C@]12Oc1c(Cl)c(OC)cc(OC)c1C2=O` [GRISEOFULVIN]: the IC50 in series [3] was 7.3 µM. As to `Clc1ccccc1C(c1ccccc1)(c1ccccc1)n1ccnc1` [CLOTRIMAZOLE], in series [3], the IC50 is 12 µM. Consider `CCCNCC(O)COc1ccccc1C(=O)CCc1ccccc1` (centres undefined) [PROPAFENONE], for which the IC50 in series [3] came out at 15.5 µM. With `CNCCCN1c2ccccc2CCc2ccccc21` [DESIPRAMINE], in series [3], the IC50 came out at 9.18 µM.

Take `COc1ccccc1OCCNCC(O)COc1cccc2[nH]c3ccccc3c12` (centres undefined) [CARVEDILOL]: the IC50 in series [3] lay in the range of 3.4 to 3.43 µM.

`N=C(N)N/N=C/c1c(Cl)cccc1Cl` [GUANABENZ]: the IC50 in series [3] was found to be 4.85 µM.

In the case of `Cc1ncc(C[n+]2csc(CCO)c2C)c(N)n1` [THIAMINE ION], in series [3], the IC50 came to 4350 µM. In addition, the inhibition at 2 min in series [1] was -1.5%. Moreover, in series [6], the Ratio worked out at 95.6. Turning to `COc1cc2nc(N(C)CCCNC(=O)C3CCCO3)nc(N)c2cc1OC` (centres undefined) [ALFUZOSIN], the IC50 in series [3] turned out to be 14.9 µM. Consider `Oc1ccc(Cl)cc1Cc1cc(Cl)ccc1O` [DICHLOROPHEN], for which, in series [3], the concentration for half-maximal inhibition (IC50) came out at 8.41 µM. Turning to `CN(C)CCC=C1c2ccccc2COc2ccccc21` [DOXEPIN], the IC50 in series [3] was 11.2 µM. Turning to `c1ccc(CC2NCCc3ccccc32)cc1` (centres undefined), the IC50 in series [3] amounted to 82.1 µM. Also, the “inhibition (INH)” value in series [4] was “Active”. On to `Clc1cccc(Cl)c1N=C1NCCN1` [CLONIDINE], for which the half-maximal inhibitory concentration (IC50) in series [3] came out at 19 µM. The same measure, in the same setting: then `CCc1nc(N)nc(N)c1-c1ccc(Cl)cc1` [PYRIMETHAMINE], with 13.6 µM.
